From ChEMBL document CHEMBL4251639, “Identification of novel 2-benzoxazolinone derivatives with specific inhibitory activity against the HIV-1 nucleocapsid protein” (Eur J Med Chem, 2018) come the findings set out here.

The source made the active and inactive calls. The rule behind the calls is not given here.

In data set [1] the test system is Human immunodeficiency virus 1. Nature of the data set: (§1) Inhibition of HIV-1 nucleocapsid protein (12 to 55 residues) assessed a sreduction in TAR29/cTAR29 duplex formation preincubated for 15 mins followed by TAR29/cTAR29 addition and measured after 15 mins by nucleocapsid annealing mediated electrophoresis assay. The method in brief:
(§2)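 TAR29 and cTAR29 hairpins folded separately (95°C 5 min, slow cooling) in Tris 25 mM, NaCl 30 mM, Mg(ClO4)2 0.2 mM, pH 7.5. NC(12–55, LAI strain; final 8 μM) preincubated with compound (DMSO ≤2%) 15 min at room temperature. Then 1 μM each hairpin added, 15 min at room temperature. Stopped with SDS/EDTA loading buffer; duplex resolved on native 12% PAGE. IC50 from Hill fit, triplicates.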

A short description of data set [2]: as §1. Further details: species or system Human immunodeficiency virus 1. The method in brief:
as §2

In data set [3] the test system is Human immunodeficiency virus 1. As to the kind of experiment: Binding affinity to HIV-1 nucleocapsid protein (1 to 55 residues) at 5 uM incubated for 30 mins by ESI-MS method.
Data set [4] can be described thus: Inhibition of HIV-1 nucleocapsid protein (11 to 55 residues) chaperone activity assessed as reduction in nucleocapsid-induced Alexa488-labeled TAR55AD nucleic acid destabilization using Dabcyl as quencher by spectrofluorimetry based nucleic acid destabilization assay. Details: species or system Human immunodeficiency virus 1. In outline: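 Preformed complex of 100 nM cTAR55 (5'-Alexa488, 3'-Dabcyl) and 1000 nM NC(11–55, MAL strain, Zn-loaded) in Tris 25 mM, NaCl 30 mM, MgCl2 0.2 mM, pH 7.5. Compound titrated in (25–500 μM); emission spectra taken at 480 nm excitation, 20°C. Inhibition calculated relative to cTAR alone and cTAR+NC, corrected for dilution and compound fluorescence. IC50 from Hill dose-response fit, triplicates.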

The test system of data set [5] is Human immunodeficiency virus 1. Nature of the data set: Inhibition of HIV-1 nucleocapsid protein (11 to 55 residues) assessed as reduction in dTAR55/cTAR55AD nucleic acid annealing at 200 uM by Alexa488 dye-based fluorimetric analysis. The method in brief:
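Pseudo-first-order annealing: 10 nM cTAR55 (5'-Alexa488, 3'-Dabcyl) and 100 nM dTAR55, each premixed with 8-fold NC(11–55, MAL strain, Zn-loaded). Buffer was Tris 25 mM, NaCl 30 mM, MgCl2 0.2 mM, pH 7.5, with 1% DMSO. Compound added to the dTAR55/NC mix. Fluorescence read at 480/519 nm, 20°C; rate constant from mono-exponential fit.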

For data set [6], the system named is Human immunodeficiency virus 1. As to the kind of experiment: Antiviral activity against HIV1 NL4-3 infected in human TZM-bl cells measured after 2 days by luciferase reporter gene based monocycle infection assay. It counts as functional, organism-based. The note with it: Human immunodeficiency virus 1, NL4-3, TZM-bl, 48 h. In outline:
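TZM-bl cells (30,000/well) were infected with an NL4-3 stock in the presence of serial five-fold compound dilutions from 5 nM to 400 μM. Plates were held at 37°C, 5% CO2, for two days. Cells were then lysed and luciferase was read as RLU. IC50 was fitted from per-well RLU with a 95% confidence interval.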
A general note: A reporter such as luciferase makes a cellular process visible.

Data set [7] concerns Human immunodeficiency virus 1. Nature of the data set: Antiviral activity against HIV1 NL4-3 infected in human MT2 cells incubated for 72 hrs followed by reinfection in human TZM-bl cells measured after 48 hrs by luciferase reporter gene based bicycle infection assay. The format is functional, organism-based. The note with it: Human immunodeficiency virus 1, NL4-3. In outline: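 This is a two-cycle format. MT-2 cells (50,000/well) were infected with NL4-3 alongside five-fold compound dilutions (5 nM–400 μM) and kept 72 h at 37°C, 5% CO2. Supernatant carrying first-round virus then infected TZM-bl cells (30,000/well) for 48 h under the same conditions. Luciferase RLU gave the IC50 with a 95% confidence interval.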

Data set [8] relates to TZM. As to the kind of experiment: Cytotoxicity against human TZM-bl cells after 48 hrs by CellTiter-Glo reagent-based assay. It counts as cell-based. In outline:
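Viability was measured by CellTiter-Glo ATP luminescence. TZM-bl cells (15,000/well) were incubated 48 h at 37°C, 5% CO2, with serial two-fold compound dilutions from 3.1 to 400 μM. Medium was then replaced by reagent, shaken 10 min, and luminescence read. TD50 was derived from RLU normalised to untreated cells (100% viability), with a 95% confidence interval.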

A short description of data set [9]: Selectivity index, ratio of IC50 for human TZM-bl cells to IC50 for HIV1 NL4-3 infected in human TZM-bl cells. The format is toxicity, cell-based. The note with it: uninfected versus infected with HIV1 NL4-3, read-out: Ratio IC50. In outline: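 Selectivity index from TD50 in TZM-bl cells and IC50 from the MonoCycle assay. […] MonoCycle IC50: 30,000 TZM-bl cells/well infected with NL4-3 with five-fold dilutions 5 nM–400 μM; luciferase RLU read after two days.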

Data set [10] is described as follows: Selectivity index, ratio of IC50 for human MT2 cells to IC50 for HIV1 NL4-3 infected in human MT2 cells. It counts as toxicity, cell-based. The following applies: uninfected versus infected with HIV1 NL4-3, read-out: Ratio IC50. In outline: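 Selectivity index from TD50 in MT-2 cells and IC50 from the BiCycle assay. […] BiCycle IC50: MT-2 cells infected with NL4-3 with compound for 72 h; supernatant then transferred to TZM-bl cells, luciferase read after 48 h.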

Data set [11] concerns MT2. Nature of the data set: Cytotoxicity against human MT2 cells after 72 hrs by CellTiter-Glo reagent-based assay. The following applies: MT2, 72 h. (Cellular ATP, detected with luciferase, serves as a proxy for viable cell number.)
The test system of data set [12] is Human immunodeficiency virus 1. Nature of the data set: Binding affinity to HIV-1 nucleocapsid protein (1 to 55 residues) assessed as fractional protein occupancy ratio at 5 uM incubated for 30 mins by ESI-MS method.

`O=C(O)CCC1NC(=O)N(Cc2ccccc2)C1=O` (configuration not stated): the inhibition (as a rule, how much of the control response was suppressed) in [1] is “inactive”.

For the compound `Cc1cc(C)n(CCOC(=O)c2ccc(N3CCNC3=O)cc2)n1`, in data set [1], the inhibition entry is “inactive”.

As to `O=C(CCC1NC(=O)c2ccccc21)Nc1nc[nH]n1` (configuration not stated), the inhibition entry in data set [1] is “inactive”.

Turning to `COc1ccc(O)c(C(=O)c2cnc3[nH]c(=O)[nH]c(=O)c3c2)c1`, the inhibition result in [1] is “inactive”.

As for `O=C(O)c1ccc(NS(=O)(=O)c2ccc3[nH]c(=O)[nH]c3c2)cc1O`, the IC50 (as a rule, the concentration at which inhibition is half-maximal) in [2] was “Not Active”.

As to `COc1ccccc1-c1nccn1CCc1n[nH]c(=O)[nH]1`, the inhibition entry in [1] was “inactive”.

Turning to `O=c1cc(Cc2nnc(S)n2-c2ccc(Cl)cc2)[nH]c(=O)[nH]1`, the inhibition entry in data set [1] is “Active”.

For `CSCCC(NS(=O)(=O)c1ccc2[nH]c(=O)oc2c1)C(=O)O` (configuration not stated), the IC50 entry in data set [2] is listed as “Not Active”.

As for `Cc1nc2c(c(=O)[nH]1)CCN(S(=O)(=O)c1cccc3nsnc13)C2`, in [1], the inhibition entry is “inactive”.

As for `Cc1ccc(NC(=O)CCn2c(=O)[nH]c3cc(S(=O)(=O)N4CCCC4)ccc32)cc1`, the IC50 result in data set [2] is given as “Not Active”.

Consider `O=C(O)CNS(=O)(=O)c1ccc2[nH]c(=O)oc2c1`, for which the IC50 entry in [2] is “Not Active”.

As to `CS(=O)(=O)N1CCc2cc(NS(=O)(=O)c3ccc4[nH]c(=O)oc4c3)ccc21`, the IC50 result in [2] is reported as “Not Active”.

As to `Cc1nc[nH]c1-c1nccn1CCCc1ccccc1`, the inhibition result in data set [1] was “inactive”.

For `O=C(O)C1CCN(c2ncnc3nc[nH]c23)CC1`, the inhibition result in data set [1] was “inactive”.

On to `O=C(CSc1ccccn1)c1ccc(O)c(O)c1`, for which, in data set [1], the inhibition result was “inactive”.

`c1ccc(-c2ccnc3[nH]ccc23)c(OCCn2ccnc2)c1`: the inhibition entry in data set [1] was “inactive”.

As to `N=C(N)c1ccc(N2CCCCC2)cc1`, the inhibition result in data set [1] is “inactive”.

For the compound `N=C(N)NS(=O)(=O)c1ccc2[nH]c(=O)oc2c1`, the IC50 in data set [2] (read-out: IC50) stood at 203 µM.

In the case of `O=c1[nH]c2ccc(S(=O)(=O)Nn3cnnc3)cc2o1`, in data set [2], the IC50 result is “Not Active”.

On to `NC(=O)c1ccn(COc2ccccc2F)n1`, for which the inhibition entry in data set [1] was “inactive”.

As for `Cc1cc2[nH]c(=O)oc2cc1S(=O)(=O)NN1CCc2c(nc[nH]c2=O)C1`, the IC50 in data set [2] (read-out: IC50) was 170 µM. For the same compound, the outcome in data set [3] was Active.

Take `COc1ccc2[nH]c(C(N)=O)cc2c1`: in data set [1], the inhibition entry was “inactive”.

With `O=c1[nH]c2ccc(S(=O)(=O)Nc3ccc(S(=O)(=O)NCC(F)(F)F)cc3)cc2o1`, the half-maximal inhibitory concentration (IC50) result in [2] is on record as “Not Active”.

With `Cc1cc(CCCNc2nnnn2-c2ccccc2)n[nH]1`, the inhibition result in data set [1] is “inactive”.

With `O=C1CN(C(=O)Cc2n[nH]c(=O)c3ccccc23)CCN1`, in data set [1], the inhibition result is “inactive”.

In the case of `NC(=O)c1ccc(CNC(=O)Cn2ccc(=O)[nH]c2=O)cc1`, in [1], the inhibition entry was “inactive”.

Turning to `Cc1cc(COc2ccc(Cl)cc2C(N)=O)no1`, the inhibition entry in [1] was “inactive”.

On to `O=c1[nH]c2ccc(S(=O)(=O)Nc3cc(C(F)(F)F)ccc3Cl)cc2o1`, for which, in data set [2] (read-out: IC50), the IC50 came to 179 µM. In addition, in data set [3], the result was Active.

For `O=C(Cn1[nH]cc2c(=O)ncnc1-2)NC1(c2ccccc2)CCC1`, in data set [1], the inhibition result was “inactive”.

In the case of `CC(CCc1ccccc1)NC(=O)c1ccc[nH]c1=O` (configuration not stated), the inhibition entry in data set [1] was “inactive”.

In the case of `O=c1[nH]c2cc(S(=O)(=O)Nc3ccc4[nH]ncc4c3)ccc2o1`, the IC50 in data set [2] (read-out: IC50) worked out at 20 µM; in data set [4], 210 µM; in data set [6] it was 30.6 µM; in data set [7] it was 36.4 µM; in data set [11] it was 140 µM. For the same compound, the inhibition in data set [5] is 40%. The compound further gave a TD50 in data set [8] of 155 µM. Further, the selectivity ratio was determined as 5.1 in [9] and 3.8 in [10]. The result in data set [3] was Active. For the same compound, the Ratio in data set [12] is 0.16.

Turning to `COc1ccc(C(C)(C)C)cc1NS(=O)(=O)c1ccc2[nH]c(=O)[nH]c2c1`, the IC50 result in [2] was “Not Active”.

In the case of `O=C(COc1cccc(Cl)c1Cl)N1CCNC1=O`, the inhibition entry in data set [1] was “inactive”.

Take `Nc1cccc(C(=O)NCCCC(=O)O)c1`: the inhibition entry in data set [1] is “inactive”.

With `Cc1nc(CN(C)S(=O)(=O)c2cc3[nH]c(=O)[nH]c3cc2Br)no1`, the IC50 result in data set [2] was “Not Active”.

Regarding `O=C1N=NC(=S)N1c1ccc(Cl)c(Cl)c1`, the inhibition result in [1] is “Active”.

With `N#Cc1cnc(SCc2cccc(C(N)=O)c2)nc1N`, the inhibition entry in data set [1] is “inactive”.

With `O=c1[nH]c2ccc(S(=O)(=O)Nc3cc(-c4ccccc4)no3)cc2[nH]1`, the IC50 entry in data set [2] is on record as “Not Active”.

Take `COc1ccccc1NC(=O)CCNS(=O)(=O)c1ccc2nc(O)oc2c1`: the IC50 entry in [2] is on record as “Not Active”.

For the compound `Cc1ccc(NS(=O)(=O)c2ccc3oc(=O)[nH]c3c2)c(C)c1`, in [3], the result was Active. In data set [12], the Ratio came out at 0.06.

Consider `CC(=O)c1sc(NS(=O)(=O)c2ccc3[nH]c(=O)[nH]c3c2)nc1C`, for which, in data set [2], the IC50 result is on record as “Not Active”.

Consider `COc1cccc(-n2c(CCn3cccn3)n[nH]c2=O)c1`, for which, in data set [1], the inhibition result is “inactive”.

For the compound `O=c1[nH]c2ccc(S(=O)(=O)O)cc2[nH]1`, the IC50 entry in data set [2] was “Not Active”.

As for `O=C(O)c1ccc2c(c1)CCN2S(=O)(=O)c1ccc2[nH]c(=O)oc2c1`, in data set [2] (read-out: IC50), the IC50 was determined as 163 µM. Further, the outcome in data set [3] was Active.

Take `COc1cccc(CNn2cnnc2S)c1OCc1ccccc1`: in data set [1], the inhibition entry is “inactive”.

On to `N#Cc1ccc(CSc2nc3[nH]ncc3c(=O)[nH]2)cc1`, for which the inhibition result in [1] is “inactive”.

Regarding `O=C(CO)N1CCCC(c2[nH]ncc2Cc2ccccc2)C1` (configuration not stated), the inhibition entry in data set [1] is “inactive”.

`Cc1ccc(-c2nn(CCC(=O)O)cc2/C=C2\SC(=N)NC2=O)cc1`: the inhibition entry in [1] is “inactive”.
